Here are results for 35 compounds from ChEMBL document CHEMBL1154625, “New insights into the SAR and binding modes of bis(hydroxyphenyl)thiophenes and -benzenes: influence of additional substituents on 17beta-hydroxysteroid dehydrogenase type 1 (17beta-HSD1) inhibitory activity and selectivity” (J Med Chem, 2009).

For data set [1], the target named is T1, 17-beta-hydroxysteroid dehydrogenase type 2 (Homo sapiens, UniProt P37059).
T1 sequence (P37059 whole entry): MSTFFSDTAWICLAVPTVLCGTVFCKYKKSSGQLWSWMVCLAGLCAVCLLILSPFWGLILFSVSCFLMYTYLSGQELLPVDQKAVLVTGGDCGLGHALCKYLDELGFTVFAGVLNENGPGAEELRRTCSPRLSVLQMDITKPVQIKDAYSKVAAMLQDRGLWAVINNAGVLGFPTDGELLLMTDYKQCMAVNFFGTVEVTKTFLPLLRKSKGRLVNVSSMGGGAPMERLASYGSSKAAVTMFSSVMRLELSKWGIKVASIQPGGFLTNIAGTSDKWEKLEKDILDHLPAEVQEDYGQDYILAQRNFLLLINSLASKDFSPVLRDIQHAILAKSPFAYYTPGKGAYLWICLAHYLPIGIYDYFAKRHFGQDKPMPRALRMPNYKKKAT
The experiment in a line: Inhibition of human placental 17betaHSD2 by radiodetection assay. Summed up: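 Microsomal fraction from fresh human placenta (pellet after homogenisation and centrifugation). Incubated 20 min at 37 °C with NAD+ 1500 μM and unlabeled E2 plus [2,4,6,7-3H]E2 (500 nM final) in phosphate buffer 50 mM with 20% glycerol and 1 mM EDTA, 1% DMSO. Stopped with HgCl2 and ether-extracted. Substrate and product separated by HPLC with radiodetection. Mean of three determinations.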

Data set [2] addresses T2, 17-beta-hydroxysteroid dehydrogenase type 1 (Homo sapiens, UniProt P14061).
T2 sequence (P14061 whole entry): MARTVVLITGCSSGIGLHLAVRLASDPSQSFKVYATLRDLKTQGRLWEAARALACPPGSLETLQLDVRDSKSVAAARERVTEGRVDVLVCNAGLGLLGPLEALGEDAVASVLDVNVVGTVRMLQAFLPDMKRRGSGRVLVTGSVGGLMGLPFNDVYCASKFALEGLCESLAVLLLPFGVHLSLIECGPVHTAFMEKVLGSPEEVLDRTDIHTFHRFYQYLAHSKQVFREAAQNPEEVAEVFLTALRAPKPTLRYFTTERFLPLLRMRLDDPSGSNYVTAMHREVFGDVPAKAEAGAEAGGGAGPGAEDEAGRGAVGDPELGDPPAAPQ

In the next data set the target is Cytochrome P450 2D6 (Homo sapiens, UniProt P10635). Briefly: Inhibition of human hepatic CYP2D6. It is filed as ADME. Summed up: (§1)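 Tested with commercial P450 inhibition kits, used following the manufacturer's instructions. Values reported as IC50.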
For another data set, the target named is Cytochrome P450 3A4 (Homo sapiens, UniProt P08684). The experiment in a line: Inhibition of human hepatic CYP3A4. It is filed as ADME. Summed up:
as §1

In a further data set the test system is Rattus norvegicus. The experiment in a line: AUC (0 to infinity) in Wistar rat at 10 mg/kg, po. The format is ADME, organism-based, Plasma. Further details: time infinity, dose 10 mg/kg, route oral. The note with it: in vivo. Summed up:
(§2)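 Male Wistar rats (300-330 g), jugular-vein cannulated under ketamine/xylazine anaesthesia, sampled while freely moving. Oral cassette dosing by feeding needle to four rats at 10 mg/kg in labrasol/water (1:1), 5 mL/kg. Blood taken at 0, 1, 2, 3, 4, 6, 8, 10 and 24 h postdose; plasma frozen at -20 °C and quantified by HPLC-MS/MS.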

Data set [3] in a line: Tmax in Wistar rat at 10 mg/kg, po. It is filed as ADME, organism-based. Also on record: dose 10 mg/kg, route oral. The settings on record: in vivo. Summed up:
as §2

In the next data set the test system is T47D. The experiment in a line: […] in human T47D cells assessed as inhibition of E2 formation in presence of E1.
A short description of data set [4]: Terminal half life in Wistar rat at 10 mg/kg, po. The format is ADME, organism-based. Further details: dose 10 mg/kg, route oral. The note with it: in vivo, read-out: beta t1/2 (converted). Summed up: as §2
Data set [5] can be described thus: Cmax in Wistar rat at 10 mg/kg, po. It is filed as ADME, organism-based. Further details: dose 10 mg/kg, route oral. The note with it: in vivo. Summed up: as §2
The target in another data set is Cytochrome P450 2C19 (Homo sapiens, UniProt P33261). Briefly: Inhibition of human hepatic CYP2C19. The format is ADME. Summed up:
as §1

Data set [6] concerns the target T3, Estrogen receptor (Homo sapiens) (UniProt P03372).
T3 sequence (whole entry): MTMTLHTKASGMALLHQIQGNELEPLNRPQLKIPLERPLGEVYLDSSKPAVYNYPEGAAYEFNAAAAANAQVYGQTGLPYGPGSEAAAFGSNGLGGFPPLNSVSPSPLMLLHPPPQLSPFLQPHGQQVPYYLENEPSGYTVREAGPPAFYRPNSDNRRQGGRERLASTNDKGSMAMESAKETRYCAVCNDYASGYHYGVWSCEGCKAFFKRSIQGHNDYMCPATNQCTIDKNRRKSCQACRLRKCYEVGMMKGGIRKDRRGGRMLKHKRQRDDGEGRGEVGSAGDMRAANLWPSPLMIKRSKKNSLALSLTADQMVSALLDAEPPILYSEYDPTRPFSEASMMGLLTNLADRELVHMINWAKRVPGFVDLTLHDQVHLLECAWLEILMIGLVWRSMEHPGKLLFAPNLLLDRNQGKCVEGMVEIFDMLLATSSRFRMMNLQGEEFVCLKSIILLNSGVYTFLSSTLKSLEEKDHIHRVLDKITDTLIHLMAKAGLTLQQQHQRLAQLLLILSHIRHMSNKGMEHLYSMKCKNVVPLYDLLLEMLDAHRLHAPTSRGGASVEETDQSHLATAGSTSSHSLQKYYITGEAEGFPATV
Briefly: Agonist activity at ER in human T47D cells assessed as stimulation of cell proliferation. It is filed as functional, cell-based. Summed up: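 T-47D cells grown 48 h in phenol red-free RPMI 1640 with 5% DCC-FCS, insulin and supplements, then exposed to test compound at 100 nM final (1% ethanol) for 8 days. Medium and additive renewed every 2-3 days. E2 0.1 nM served as positive control, ethanol as negative. Viability read by MTT at 590 nm. Stimulation was expressed relative to E2-induced proliferation, mean of ≥3 independent experiments.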

pIC50: −log10 of the molar value. Calls of active or inactive are those of the source. No cut-off for these calls is given here.

Sequence of Cytochrome P450 2D6 (P10635 whole entry): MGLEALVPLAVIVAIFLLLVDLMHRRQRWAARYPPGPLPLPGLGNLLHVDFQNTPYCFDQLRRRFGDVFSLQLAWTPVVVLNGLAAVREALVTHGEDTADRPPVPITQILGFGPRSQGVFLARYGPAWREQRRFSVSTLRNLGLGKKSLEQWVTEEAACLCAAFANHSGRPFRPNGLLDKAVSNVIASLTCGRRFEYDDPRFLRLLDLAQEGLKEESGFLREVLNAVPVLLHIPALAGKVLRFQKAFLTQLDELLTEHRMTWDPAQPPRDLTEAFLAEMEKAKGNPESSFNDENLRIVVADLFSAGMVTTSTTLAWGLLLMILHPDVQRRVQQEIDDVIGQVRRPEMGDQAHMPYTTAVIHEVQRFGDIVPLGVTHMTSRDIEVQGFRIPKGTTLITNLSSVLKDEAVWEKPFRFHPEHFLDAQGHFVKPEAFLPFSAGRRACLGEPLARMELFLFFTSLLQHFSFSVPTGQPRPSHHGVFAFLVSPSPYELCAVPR
Sequence of Cytochrome P450 3A4 (P08684 whole entry): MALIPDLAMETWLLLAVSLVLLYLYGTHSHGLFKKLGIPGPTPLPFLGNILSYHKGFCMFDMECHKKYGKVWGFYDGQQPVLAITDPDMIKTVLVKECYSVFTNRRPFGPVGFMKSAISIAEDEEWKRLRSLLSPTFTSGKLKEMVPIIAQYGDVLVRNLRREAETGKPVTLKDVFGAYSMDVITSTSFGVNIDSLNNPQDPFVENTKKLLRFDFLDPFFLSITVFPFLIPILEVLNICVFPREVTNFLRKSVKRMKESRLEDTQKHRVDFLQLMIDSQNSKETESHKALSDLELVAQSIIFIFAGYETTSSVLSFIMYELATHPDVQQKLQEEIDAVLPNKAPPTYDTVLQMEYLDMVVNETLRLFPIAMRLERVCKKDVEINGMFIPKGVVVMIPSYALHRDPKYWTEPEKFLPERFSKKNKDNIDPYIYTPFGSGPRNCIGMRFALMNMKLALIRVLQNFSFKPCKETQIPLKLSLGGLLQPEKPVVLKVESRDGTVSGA
Sequence of Cytochrome P450 2C19 (P33261 whole entry): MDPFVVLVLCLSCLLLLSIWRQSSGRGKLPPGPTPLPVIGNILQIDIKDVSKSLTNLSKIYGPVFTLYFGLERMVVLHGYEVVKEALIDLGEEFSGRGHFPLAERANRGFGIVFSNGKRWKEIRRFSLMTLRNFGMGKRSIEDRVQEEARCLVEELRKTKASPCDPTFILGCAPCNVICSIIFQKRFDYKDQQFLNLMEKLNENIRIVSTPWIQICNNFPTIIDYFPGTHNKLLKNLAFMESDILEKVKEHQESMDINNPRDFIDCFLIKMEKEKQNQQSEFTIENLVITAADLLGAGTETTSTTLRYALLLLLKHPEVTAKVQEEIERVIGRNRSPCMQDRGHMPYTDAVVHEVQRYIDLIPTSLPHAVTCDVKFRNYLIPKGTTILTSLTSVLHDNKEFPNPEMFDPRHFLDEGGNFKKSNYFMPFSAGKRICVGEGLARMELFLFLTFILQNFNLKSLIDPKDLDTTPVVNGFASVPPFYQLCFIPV

As a reminder, the pIC50 is −log10 of the IC50, conventionally taken in molar units. As to `Oc1cccc(-c2cc(-c3ccc(O)c(F)c3)cs2)c1`, the pIC50 in data set [1] was 6.29; in data set [2], 7.19.

Regarding `Oc1cccc(-c2ccc(-c3ccc(F)c(F)c3)s2)c1`, the negative logarithm of the IC50 (pIC50) was 5.58 in data set [1] and 6.11 in data set [2].

For `CCOC(=O)/C=C/c1cc(-c2ccc(-c3cccc(O)c3)s2)ccc1O`, the negative-log IC50 (pIC50) was 6.30 in data set [1] and 6.89 in [2].

As to `Cc1cc(O)cc(-c2ccc(-c3ccc(O)cc3)s2)c1`, the pIC50 in data set [1] is 5.59; in [2], 6.20.

As usually defined, the Tmax is the time at which the peak concentration occurs. What is called Cmax is the peak of the concentration-time curve. On to `Oc1cccc(-c2ccc(-c3ccc(O)c(F)c3)s2)c1`, for which the negative-log IC50 (pIC50) at Cytochrome P450 2D6 was less than 5.82; against Cytochrome P450 3A4, 6.09; in the data set on T47D, 6.55; at Cytochrome P450 2C19, 5.82; in [2], 8.10. Also, in the data set with Rattus norvegicus, the AUC stood at 19407 ng/mL. The time of peak concentration (Tmax) in data set [3] stood at 8 h. Further, the half-life in [4] is 2.7 h. In data set [5], the Cmax was found to be 1390 ng/mL.

In data set [2], `Oc1cccc(-c2ccc(-c3ccc(O)c(-c4ccccc4)c3)s2)c1` gave a pIC50 of less than 5.30.

`Oc1ccc(-c2ccc(-c3ccc(O)c(O)c3)s2)cc1` gave a pIC50 in data set [2] of less than 5.30.

For `Cc1cc(-c2ccc(-c3cccc(O)c3)cc2)ccc1O`, the results for the negative logarithm of the IC50 (pIC50) in data set [1] and in data set [2] were 5.90 and 6.77, respectively.

`Nc1ccc(-c2ccc(-c3cccc(O)c3)s2)cc1` showed a negative-log IC50 (pIC50) in data set [2] of less than 5.30.

For the compound `Cc1cc(-c2cnc(-c3cccc(O)c3)s2)ccc1O`, the pIC50 in [2] was 6.84.

As to `Cc1cc(-c2csc(-c3cccc(O)c3)c2)ccc1O`, the negative-log IC50 (pIC50) against Cytochrome P450 2D6 was less than 5.82; on Cytochrome P450 3A4 it was less than 5.82; with T47D it was 6.44; against Cytochrome P450 2C19 it was 5.82; in data set [2], 7.19.

`Oc1cc(-c2ccc(-c3ccc(O)c(F)c3)s2)ccc1F`: the pIC50 is 6.66 in data set [1] and 7.77 in data set [2].

Turning to `CS(=O)(=O)Nc1cccc(-c2ccc(-c3cccc(O)c3)s2)c1`, the pIC50 in data set [1] is 5.80.

For the compound `Oc1cccc(-c2ccc(-c3cc(F)c(O)c(F)c3)s2)c1`, the pIC50 in data set [1] is 6.51; in [2] it was 7.25.

`Oc1cccc(-c2cc(-c3ccccc3)c(-c3cccc(O)c3)s2)c1`: the pIC50 in data set [2] is 6.31.

In turn, `Oc1ccc(-c2cc(-c3cccc(O)c3)c(-c3cccc(O)c3)s2)cc1` showed a pIC50 in [2] of less than 6.00.

Regarding `Oc1cccc(-c2ccc(-c3ccc(S)cc3)s2)c1`, the pIC50 in data set [2] is less than 5.30.

With `Oc1cccc(-c2ccc(-c3ccc(F)c(O)c3)cc2)c1`, the negative-log IC50 (pIC50) is 6.60 in data set [1] and 7.29 in data set [2].

On to `O=C(/C=C/c1cc(-c2ccc(-c3cccc(O)c3)s2)ccc1O)Nc1ccccc1`, for which the negative-log IC50 (pIC50) in data set [1] is 6.33; in data set [2] it was 6.37.

For the compound `N#Cc1ccc(-c2ccc(-c3cccc(O)c3)s2)cc1`, the negative-log IC50 (pIC50) in [2] is less than 6.00.

For the compound `Oc1ccc(-c2ccc(-c3cc(O)cc(F)c3)s2)cc1`, the negative logarithm of the IC50 (pIC50) in data set [1] was 6.33; in data set [2] it was 7.38.

Regarding `Cc1ccc(S(=O)(=O)NCc2cccc(-c3ccc(-c4cccc(O)c4)s3)c2)cc1`, the figures for the pIC50 in data set [1] and in [2] were 6.56 and 6.46, respectively.

`Oc1cccc(-c2ccc(-c3ccc(O)c(F)c3)cc2)c1`: the values for the pIC50 in data set [1] and in data set [2] were 6.06 and 6.91, respectively.

Regarding `Oc1cccc(-c2ccc(-c3ccc(O)c(C(F)(F)F)c3)s2)c1`, the pIC50 in data set [1] was 7.01; in data set [2], 7.42.

As for `Oc1ccc(-c2ccc(-c3ccc(F)c(O)c3)s2)cc1`, the pIC50 is 6.74 in data set [1] and 6.95 in data set [2].

`O=C(CCc1cc(-c2ccc(-c3cccc(O)c3)s2)ccc1O)Nc1ccccc1`: the pIC50 in data set [1] was 6.01; in data set [2] it was 6.21.

`Cc1ccc(-c2ccc(-c3ccc(O)cc3)s2)cc1O`: in [2], the pIC50 is less than 5.30.

With `Oc1cc(F)cc(-c2ccc(-c3ccc(O)c(F)c3)s2)c1`, the negative-log IC50 (pIC50) was 6.64 in data set [1] and 7.54 in data set [2].

Take `Oc1cccc(-c2ccc(-c3ccc(O)c(O)c3)s2)c1`: the pIC50 in data set [2] is 6.40.

Regarding `CS(=O)(=O)NCc1cccc(-c2ccc(-c3cccc(O)c3)s2)c1`, the negative logarithm of the IC50 (pIC50) in [2] is less than 6.00.

In the case of `Cc1cc(-c2cccc(O)c2)sc1-c1cccc(O)c1`, the figures for the pIC50 in data set [1] and in data set [2] were 6.07 and 6.25, respectively.

`Oc1cccc(-c2ccc(-c3cccc(F)c3)s2)c1` had a negative-log IC50 (pIC50) in [1] of 5.74.

`Cc1cc(-c2ccc(-c3cccc(O)c3)s2)ccc1O`: the pIC50 is less than 5.82 against Cytochrome P450 2D6; 6.30 against Cytochrome P450 3A4; 6.37 with T47D; 6.03 against Cytochrome P450 2C19; 7.34 in data set [2]. This compound gave an AUC in the data set on Rattus norvegicus of 12275 ng/mL. In data set [6], the result was inactive. Besides, the time to peak (Tmax) in data set [3] was 4 h. The half-life in data set [4] was 3.8 h. Also, the highest level in data set [5] (Cmax) was 905 ng/mL.

`Oc1cccc(-c2cc(-c3cccc(O)c3)c(-c3cccc(O)c3)s2)c1`: the negative-log IC50 (pIC50) in data set [1] is 6.73; in [2], 6.92.

Compound `Oc1cccc(-c2ccc(-c3ccc(F)cc3)s2)c1` gave a negative-log IC50 (pIC50) in [1] of 5.44.
